Measured values taken from ChEMBL document CHEMBL1240456, “Synthesis and antimicrobial activity of some new thiazole, thiophene and pyrazole derivatives containing benzothiazole moiety” (2010).
Converted amounts (≈) assume the structure as drawn.

What was measured:
Format in all cases: functional
[1] = test system: Pseudomonas fluorescens; test: Antimicrobial activity against Pseudomonas fluorescens S 97 after 24 hrs by microdilution assay; details: S 97, 24 h
Method in brief: (§1)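 Broth microdilution in Müller-Hinton broth, run only for compounds giving zones >12 mm. Stock at 1000 µg/mL in DMF, then twofold dilutions of 500 down to 3.125 µg/mL. Wells inoculated with 10^6 CFU/mL.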

[2] = test system: Fusarium oxysporum; test: Antimicrobial activity against Fusarium oxysporum after 48 hrs by agar diffusion assay
[3] = test system: Fusarium oxysporum; test: Antimicrobial activity against Fusarium oxysporum after 48 hrs by microdilution assay
Method in brief: (§2)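 Broth microdilution in Sabouraud liquid medium, run only for compounds giving zones >12 mm. Stock at 1000 µg/mL in DMF, then twofold dilutions of 500 down to 3.125 µg/mL. Wells inoculated with 10^6 CFU/mL.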

[4] = test system: Staphylococcus aureus; test: Antimicrobial activity against Staphylococcus aureus ATCC 25923 after 24 hrs by microdilution assay; details: ATCC 25923, 24 h; method in brief: as §1
[5] = test system: Aspergillus fumigatus; test: Antimicrobial activity against Aspergillus fumigatus after 48 hrs by agar diffusion assay
[6] = test system: Pseudomonas; test: Antimicrobial activity against Pseudomonas phaseolicola GSPB 2828 after 24 hrs by microdilution assay; details: GSPB 2828, 24 h; method in brief: as §1
[7] = test system: Streptococcus pyogenes; test: Antimicrobial activity against Streptococcus pyogenes ATCC 19615 after 24 hrs by agar diffusion assay
Method in brief: (§3)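 Filter-paper disks (5 mm) loaded with test solution at 1 mg/mL in DMF, placed on agar seeded with the bacterium, in triplicate. DMF alone served as control. Plates incubated at 37 °C for 24 h. Read-out is the mean diameter of the inhibition zone in mm.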

[8] = test system: Pseudomonas; test: Antimicrobial activity against Pseudomonas phaseolicola GSPB 2828 after 24 hrs by agar diffusion assay; method in brief: as §3
[9] = test system: Aspergillus fumigatus; test: Antimicrobial activity against Aspergillus fumigatus after 48 hrs by microdilution assay; method in brief: as §2
[10] = test system: Pseudomonas fluorescens; test: Antimicrobial activity against Pseudomonas fluorescens S 97 after 24 hrs by agar diffusion assay; method in brief: as §3
[11] = test system: Streptococcus pyogenes; test: Antimicrobial activity against Streptococcus pyogenes ATCC 19615 after 24 hrs by microdilution assay; details: ATCC 19615, 24 h; method in brief: as §1
[12] = test system: Staphylococcus aureus; test: Antimicrobial activity against Staphylococcus aureus ATCC 25923 after 24 hrs by agar diffusion assay; method in brief: as §3

N#C/C(C(=O)Nc1nc2ccccc2s1)=C1/SC=C(c2ccccc2)N1c1ccccc1
MIC [1]: 50 µg/mL (≈ 110 µM)
inhibition zone (IZ) [2]: 15 mm
MIC [3]: 100 µg/mL (≈ 221 µM)
MIC [4]: 50 µg/mL (≈ 110 µM)
inhibition zone (IZ) [5]: 38 mm
MIC [6]: 100 µg/mL (≈ 221 µM)
inhibition zone (IZ) [7]: 15 mm
inhibition zone (IZ) [8]: 14 mm
MIC [9]: 6.25 µg/mL (≈ 13.8 µM)
inhibition zone (IZ) [10]: 19 mm
MIC [11]: 100 µg/mL (≈ 221 µM)
inhibition zone (IZ) [12]: 19 mm

O=c1c2c(Nc3ccccc3)n[nH]c2ncn1-c1nc2ccccc2s1
MIC [1]: 100 µg/mL (≈ 277 µM)
inhibition zone (IZ) [2]: 19 mm
MIC [3]: 50 µg/mL (≈ 139 µM)
MIC [4]: 100 µg/mL (≈ 277 µM)
inhibition zone (IZ) [5]: 15 mm
MIC [6]: 6.25 µg/mL (≈ 17.3 µM)
inhibition zone (IZ) [7]: 15 mm
inhibition zone (IZ) [8]: 38 mm
MIC [9]: 100 µg/mL (≈ 277 µM)
inhibition zone (IZ) [10]: 15 mm
MIC [11]: 100 µg/mL (≈ 277 µM)
inhibition zone (IZ) [12]: 15 mm

C[C@@H]1C[C@@H]([C@H](O)CC2CC(=O)NC(=O)C2)C(=O)[C@@H](C)C1 [CYCLOHEXIMIDE]
inhibition zone (IZ) [2]: 43 mm
MIC [3]: 3.12 µg/mL (≈ 11.1 µM)
inhibition zone (IZ) [5]: 42 mm
MIC [9]: 3.12 µg/mL (≈ 11.1 µM)

CC(=O)OCC1=C(C(=O)O)N2C(=O)[C@@H](NC(=O)Cc3cccs3)[C@H]2SC1 [CEPHALOTHIN]
MIC [1]: 6.25 µg/mL (≈ 15.8 µM)
MIC [4]: 6.25 µg/mL (≈ 15.8 µM)
MIC [6]: 6.25 µg/mL (≈ 15.8 µM)
inhibition zone (IZ) [7]: 37 mm
inhibition zone (IZ) [8]: 38 mm
inhibition zone (IZ) [10]: 37 mm
MIC [11]: 6.25 µg/mL (≈ 15.8 µM)
inhibition zone (IZ) [12]: 36 mm

Nc1sc2c(c1C(=O)Nc1nc3ccccc3s1)CCCC2
MIC [1]: 100 µg/mL (≈ 304 µM)
inhibition zone (IZ) [2]: 15 mm
MIC [3]: 100 µg/mL (≈ 304 µM)
MIC [4]: 6.25 µg/mL (≈ 19 µM)
inhibition zone (IZ) [5]: 19 mm
MIC [6]: 100 µg/mL (≈ 304 µM)
inhibition zone (IZ) [7]: 38 mm
inhibition zone (IZ) [8]: 14 mm
MIC [9]: 50 µg/mL (≈ 152 µM)
inhibition zone (IZ) [10]: 16 mm
MIC [11]: 6.25 µg/mL (≈ 19 µM)
inhibition zone (IZ) [12]: 38 mm

O=C(Nc1nc2ccccc2s1)c1c(Nc2ccccc2)n[nH]c1/N=C\c1cn(-c2ccccc2)nc1-c1ccccc1
MIC [1]: 50 µg/mL (≈ 86.1 µM)
inhibition zone (IZ) [2]: 26 mm
MIC [3]: 25 µg/mL (≈ 43.1 µM)
MIC [4]: 3.12 µg/mL (≈ 5.38 µM)
inhibition zone (IZ) [5]: 14 mm
MIC [6]: 100 µg/mL (≈ 172 µM)
inhibition zone (IZ) [7]: 37 mm
inhibition zone (IZ) [8]: 15 mm
MIC [9]: 100 µg/mL (≈ 172 µM)
inhibition zone (IZ) [10]: 19 mm
MIC [11]: 6.25 µg/mL (≈ 10.8 µM)
inhibition zone (IZ) [12]: 44 mm

Cc1cc(C)c2c(n1)[nH]n1c(=N)c(C(=O)Nc3nc4ccccc4s3)nnc21
MIC [1]: 12.5 µg/mL (≈ 32 µM)
inhibition zone (IZ) [2]: 26 mm
MIC [3]: 25 µg/mL (≈ 64 µM)
MIC [4]: 100 µg/mL (≈ 256 µM)
inhibition zone (IZ) [5]: 19 mm
MIC [6]: 100 µg/mL (≈ 256 µM)
inhibition zone (IZ) [7]: 15 mm
inhibition zone (IZ) [8]: 15 mm
MIC [9]: 50 µg/mL (≈ 128 µM)
inhibition zone (IZ) [10]: 32 mm
MIC [11]: 100 µg/mL (≈ 256 µM)
inhibition zone (IZ) [12]: 14 mm

Nc1c(C(=O)Nc2nc3ccccc3s2)sc(=S)n1-c1ccccc1
MIC [1]: 100 µg/mL (≈ 260 µM)
inhibition zone (IZ) [2]: 31 mm
MIC [3]: 12.5 µg/mL (≈ 32.5 µM)
MIC [4]: 12.5 µg/mL (≈ 32.5 µM)
inhibition zone (IZ) [5]: 16 mm
MIC [6]: 50 µg/mL (≈ 130 µM)
inhibition zone (IZ) [7]: 14 mm
inhibition zone (IZ) [8]: 20 mm
MIC [9]: 100 µg/mL (≈ 260 µM)
inhibition zone (IZ) [10]: 16 mm
MIC [11]: 100 µg/mL (≈ 260 µM)
inhibition zone (IZ) [12]: 32 mm

O=C(N[C@H](CO)[C@H](O)c1ccc([N+](=O)[O-])cc1)C(Cl)Cl [CHLORAMPHENICOL]
MIC [1]: 6.25 µg/mL (≈ 19.3 µM)
MIC [4]: 3.12 µg/mL (≈ 9.67 µM)
MIC [6]: 6.25 µg/mL (≈ 19.3 µM)
inhibition zone (IZ) [7]: 44 mm
inhibition zone (IZ) [8]: 37 mm
inhibition zone (IZ) [10]: 38 mm
MIC [11]: 3.12 µg/mL (≈ 9.67 µM)
inhibition zone (IZ) [12]: 42 mm

Cc1cc(O)n2nc(Nc3ccccc3)c(C(=O)Nc3nc4ccccc4s3)c2n1
MIC [1]: 50 µg/mL (≈ 120 µM)
inhibition zone (IZ) [2]: 15 mm
MIC [3]: 100 µg/mL (≈ 240 µM)
MIC [4]: 25 µg/mL (≈ 60 µM)
inhibition zone (IZ) [5]: 14 mm
MIC [6]: 25 µg/mL (≈ 60 µM)
inhibition zone (IZ) [7]: 37 mm
inhibition zone (IZ) [8]: 26 mm
MIC [9]: 100 µg/mL (≈ 240 µM)
inhibition zone (IZ) [10]: 19 mm
MIC [11]: 6.25 µg/mL (≈ 15 µM)
inhibition zone (IZ) [12]: 25 mm

O=C(Nc1nc2ccccc2s1)c1c(Nc2ccccc2)nn2c(-c3cccs3)ccnc12
MIC [1]: 50 µg/mL (≈ 107 µM)
inhibition zone (IZ) [2]: 37 mm
MIC [3]: 6.25 µg/mL (≈ 13.3 µM)
MIC [4]: 100 µg/mL (≈ 213 µM)
inhibition zone (IZ) [5]: 26 mm
MIC [6]: 100 µg/mL (≈ 213 µM)
inhibition zone (IZ) [7]: 15 mm
inhibition zone (IZ) [8]: 15 mm
MIC [9]: 25 µg/mL (≈ 53.4 µM)
inhibition zone (IZ) [10]: 18 mm
MIC [11]: 100 µg/mL (≈ 213 µM)
inhibition zone (IZ) [12]: 14 mm

Nc1c(C(=O)c2ccccc2)sc(Nc2ccccc2)c1C(=O)Nc1nc2ccccc2s1
MIC [1]: 50 µg/mL (≈ 106 µM)
inhibition zone (IZ) [2]: 14 mm
MIC [3]: 100 µg/mL (≈ 213 µM)
MIC [4]: 6.25 µg/mL (≈ 13.3 µM)
MIC [6]: 50 µg/mL (≈ 106 µM)
inhibition zone (IZ) [7]: 37 mm
inhibition zone (IZ) [8]: 19 mm
inhibition zone (IZ) [10]: 20 mm
MIC [11]: 6.25 µg/mL (≈ 13.3 µM)
inhibition zone (IZ) [12]: 38 mm

Nc1[nH]nc(-c2cn(-c3ccccc3)nc2-c2ccccc2)c1C(=O)Nc1nc2ccccc2s1
MIC [1]: 50 µg/mL (≈ 105 µM)
inhibition zone (IZ) [2]: 19 mm
MIC [3]: 50 µg/mL (≈ 105 µM)
MIC [4]: 12.5 µg/mL (≈ 26.2 µM)
MIC [6]: 100 µg/mL (≈ 209 µM)
inhibition zone (IZ) [7]: 38 mm
inhibition zone (IZ) [8]: 14 mm
inhibition zone (IZ) [10]: 20 mm
MIC [11]: 6.25 µg/mL (≈ 13.1 µM)
inhibition zone (IZ) [12]: 32 mm

O=C1CSC(CC(=O)Nc2nc3ccccc3s2)=N1
MIC [1]: 6.25 µg/mL (≈ 21.5 µM)
inhibition zone (IZ) [2]: 16 mm
MIC [3]: 100 µg/mL (≈ 343 µM)
MIC [4]: 25 µg/mL (≈ 85.8 µM)
inhibition zone (IZ) [5]: 20 mm
MIC [6]: 100 µg/mL (≈ 343 µM)
inhibition zone (IZ) [7]: 25 mm
inhibition zone (IZ) [8]: 14 mm
MIC [9]: 50 µg/mL (≈ 172 µM)
inhibition zone (IZ) [10]: 37 mm
MIC [11]: 25 µg/mL (≈ 85.8 µM)
inhibition zone (IZ) [12]: 26 mm

CCOC(=O)c1sc(Nc2ccccc2)c(C(=O)Nc2nc3ccccc3s2)c1N
inhibition zone (IZ) [2]: 14 mm
MIC [3]: 100 µg/mL (≈ 228 µM)
MIC [4]: 3.12 µg/mL (≈ 7.13 µM)
inhibition zone (IZ) [5]: 31 mm
MIC [6]: 50 µg/mL (≈ 114 µM)
inhibition zone (IZ) [7]: 38 mm
inhibition zone (IZ) [8]: 19 mm
MIC [9]: 12.5 µg/mL (≈ 28.5 µM)
MIC [11]: 6.25 µg/mL (≈ 14.3 µM)
inhibition zone (IZ) [12]: 43 mm

N#C/C(C(=O)Nc1nc2ccccc2s1)=C1\SCC(=O)N1c1ccccc1
MIC [1]: 100 µg/mL (≈ 255 µM)
inhibition zone (IZ) [2]: 14 mm
MIC [3]: 100 µg/mL (≈ 255 µM)
MIC [4]: 100 µg/mL (≈ 255 µM)
inhibition zone (IZ) [5]: 19 mm
MIC [6]: 100 µg/mL (≈ 255 µM)
inhibition zone (IZ) [7]: 14 mm
inhibition zone (IZ) [8]: 15 mm
MIC [9]: 50 µg/mL (≈ 127 µM)
inhibition zone (IZ) [10]: 17 mm
MIC [11]: 100 µg/mL (≈ 255 µM)
inhibition zone (IZ) [12]: 15 mm
